# ChEMBL document CHEMBL4033793, “Potent and Selective Inhibitors of Human Sirtuin 5” (J Med Chem, 2018)
# The source made the active and inactive calls. The rule behind the calls is not given here. Starred links: 1 amine or outer side, 2 acyl side, 3 side chain; linkers in the order of their positions; H or OH if unused. Residues, ends and D or L forms follow the SMILES beside them. *: point of attachment. X2 = O=C(CCCC[C@@H]1SC[C@@H]2NC(=O)N[C@@H]21)NCCCOCCOCCOCCCN*; X59 = O=C(O)[C@@H](CC(=O)*)SCc1ccc(Cl)cc1; X1 = O=C(O)[C@H](CC(=O)*)Sc1ccc2ccccc2c1; X73 = O=C(O)[C@H](CC(=O)*)SCc1ccccc1Cl; X69 = O=C(O)[C@@H](CC(=O)*)Sc1ccccc1; X9 = O=C(O)C(CC(=O)*)Sc1ccc2ccccc2c1; Suc = O=C(CCC(=O)[*:2])[*:1]; Bz = O=C(c1ccccc1)*
# Legend:
# [1] = molecular target: T1, NAD-dependent protein deacylase sirtuin-5, mitochondrial (Homo sapiens, UniProt Q9NXA8); assay: Competitive inhibition of human recombinant N-terminal Strep2-tagged SIRT5 expressed in Escherichia coli BL21 (DE3) using Abz-GVLK(glutaryl)AY(NO2)GV-NH2 as substrate in presence of NAD+ by fluorescence assay
# Outline: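 Continuous trypsin-coupled fluorescence assay at 37°C: 10 nM SIRT5, 500 µM NAD+, 500 nM trypsin, 5% DMSO, 0.025-5 µM substrate, 0.01-20 µM inhibitor. Buffer: 20 mM Tris, 150 mM NaCl, 5 mM MgCl2, pH 7.8. Excitation 320 nm, emission 420 nm. Measured in duplicate; IC50 determined at 0.03 µM substrate by log(inhibitor) vs normalized response fit.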
# Target sequence in this assay (Q9NXA8 whole entry): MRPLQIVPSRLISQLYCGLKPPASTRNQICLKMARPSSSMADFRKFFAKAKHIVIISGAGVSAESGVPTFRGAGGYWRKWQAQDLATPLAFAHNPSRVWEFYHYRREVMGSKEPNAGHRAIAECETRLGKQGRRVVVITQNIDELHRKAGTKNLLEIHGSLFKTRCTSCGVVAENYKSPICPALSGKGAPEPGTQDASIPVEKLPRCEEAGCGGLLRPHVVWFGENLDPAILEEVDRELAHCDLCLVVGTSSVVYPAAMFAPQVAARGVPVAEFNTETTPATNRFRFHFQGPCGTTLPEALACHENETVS
# [2] = molecular target: T1, NAD-dependent protein deacylase sirtuin-5, mitochondrial; assay: Inhibition of human recombinant N-terminal Strep2-tagged SIRT5 expressed in Escherichia coli BL21 (DE3) using Abz-GVLK(glutaryl)AY(NO2)GV-NH2 as substrate in presence of NAD+ by fluorescence assay
# Target sequence in this assay (Q9NXA8 whole entry): as above
# [3] = molecular target: T2, NAD-dependent protein deacetylase sirtuin-2 (Homo sapiens) (UniProt Q8IXJ6); assay: Binding affinity to human recombinant N-terminal strep2-tagged SIRT2 (43 to 356 residues) expressed in Escherichia coli BL21 (DE3) at 100 uM by SDS-PAGE/LC-MS based pull down assay
# T2 sequence (whole entry): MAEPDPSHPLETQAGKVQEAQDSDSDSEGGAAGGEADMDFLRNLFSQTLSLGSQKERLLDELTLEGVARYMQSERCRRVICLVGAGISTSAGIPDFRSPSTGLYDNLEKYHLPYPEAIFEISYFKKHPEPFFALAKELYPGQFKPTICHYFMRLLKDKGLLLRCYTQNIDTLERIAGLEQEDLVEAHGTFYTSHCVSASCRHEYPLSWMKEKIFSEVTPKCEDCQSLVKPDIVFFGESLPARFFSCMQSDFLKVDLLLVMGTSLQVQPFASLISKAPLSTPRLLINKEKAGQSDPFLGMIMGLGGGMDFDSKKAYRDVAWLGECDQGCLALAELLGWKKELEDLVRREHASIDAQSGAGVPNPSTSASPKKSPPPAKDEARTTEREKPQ
# Outline: (§1)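 Streptavidin agarose (0.5 ml bed volume) loaded with biotinylated inhibitor (100 µM in PBS) for 30 min, then washed with PBST. Bound protein eluted with 200 mM NaOH; eluates analysed by SDS-PAGE and LC-MS.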
# [4] = molecular target: T1, NAD-dependent protein deacylase sirtuin-5, mitochondrial; assay: Binding affinity to human N-terminal biotinylated SIRT5 assessed as dissociation rate constant by surface plasmon resonance spectroscopy
# Outline: (§2)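 Surface plasmon resonance: N-terminally biotinylated Sirt5 (biotinylated via Trypsiligase) immobilized on a streptavidin-coated sensor chip at about 1800 RU. Biotinylated ligand injected at 50 nM in PBS (4 mM KH2PO4, 16 mM Na2HPO4, 115 mM NaCl, pH 7.4). Kinetic constants and affinity obtained by fitting to a 1:1 Langmuir binding model.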
# Target sequence in this assay (Q9NXA8 37-310 limits assumed): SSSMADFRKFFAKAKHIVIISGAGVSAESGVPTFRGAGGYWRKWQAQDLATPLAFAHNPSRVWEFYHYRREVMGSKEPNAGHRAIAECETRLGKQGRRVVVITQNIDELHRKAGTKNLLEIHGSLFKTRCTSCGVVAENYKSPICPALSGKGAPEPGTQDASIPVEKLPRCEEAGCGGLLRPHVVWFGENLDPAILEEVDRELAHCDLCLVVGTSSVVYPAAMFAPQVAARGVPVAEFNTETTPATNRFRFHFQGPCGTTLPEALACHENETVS
# [5] = molecular target: T1, NAD-dependent protein deacylase sirtuin-5, mitochondrial; assay: Binding affinity to human N-terminal biotinylated SIRT5 by surface plasmon resonance spectroscopy; outline: as §2
# Target sequence in this assay (Q9NXA8 whole entry): as the sequence (Q9NXA8 whole entry) above
# [6] = molecular target: T3, NAD-dependent protein deacetylase sirtuin-3, mitochondrial (Homo sapiens) (UniProt Q9NTG7); assay: Binding affinity to human recombinant N-terminal strep2-tagged SIRT3 (114 to 380 residues) expressed in Escherichia coli BL21 (DE3) at 100 uM by SDS-PAGE/LC-MS based pull down assay; outline: as §1
# T3 sequence (whole entry): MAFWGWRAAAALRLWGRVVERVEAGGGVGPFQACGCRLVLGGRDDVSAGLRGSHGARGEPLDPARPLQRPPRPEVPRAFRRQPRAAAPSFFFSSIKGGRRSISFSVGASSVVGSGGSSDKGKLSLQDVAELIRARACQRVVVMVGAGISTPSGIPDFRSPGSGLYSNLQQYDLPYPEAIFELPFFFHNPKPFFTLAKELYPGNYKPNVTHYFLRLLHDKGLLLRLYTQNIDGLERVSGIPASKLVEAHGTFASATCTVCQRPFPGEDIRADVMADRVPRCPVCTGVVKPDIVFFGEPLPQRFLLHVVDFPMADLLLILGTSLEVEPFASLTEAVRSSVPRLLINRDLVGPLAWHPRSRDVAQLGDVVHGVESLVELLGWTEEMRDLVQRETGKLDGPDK
# [7] = molecular target: T1, NAD-dependent protein deacylase sirtuin-5, mitochondrial; assay: Binding affinity to human recombinant N-terminal strep2-tagged SIRT5 expressed in Escherichia coli BL21 (DE3) at 100 uM by SDS-PAGE/LC-MS based pull down assay; outline: as §1
# Target sequence in this assay (Q9NXA8 37-310 limits assumed): as the sequence (Q9NXA8 37-310 limits assumed) above
# [8] = molecular target: T3, NAD-dependent protein deacetylase sirtuin-3, mitochondrial (Homo sapiens); assay: Inhibition of SIRT3 (unknown origin) up to 50 uM using Bz-GVLK(acetyl)EYGV-NH2 as substrate after 8 mins by HPLC analysis
# Outline: (§3)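 HPLC activity assay at 37°C with 0 or 50 µM inhibitor, 500 µM NAD+, 5% DMSO, 0.1 µM enzyme and 50 µM substrate, in 20 mM Tris, 150 mM NaCl, 5 mM MgCl2, pH 7.8. Incubation 8 min for SIRT1-3 and 6 min for SIRT6. Stopped with TFA-water (1:9), then analysed by reversed-phase HPLC with detection at 260 nm.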
# [9] = molecular target: T4, NAD-dependent protein deacetylase sirtuin-1 (Homo sapiens) (UniProt Q96EB6); assay: Inhibition of SIRT1 (unknown origin) up to 50 uM using Bz-GVLK(acetyl)EYGV-NH2 as substrate after 8 mins by HPLC analysis; outline: as §3
# T4 sequence (whole entry): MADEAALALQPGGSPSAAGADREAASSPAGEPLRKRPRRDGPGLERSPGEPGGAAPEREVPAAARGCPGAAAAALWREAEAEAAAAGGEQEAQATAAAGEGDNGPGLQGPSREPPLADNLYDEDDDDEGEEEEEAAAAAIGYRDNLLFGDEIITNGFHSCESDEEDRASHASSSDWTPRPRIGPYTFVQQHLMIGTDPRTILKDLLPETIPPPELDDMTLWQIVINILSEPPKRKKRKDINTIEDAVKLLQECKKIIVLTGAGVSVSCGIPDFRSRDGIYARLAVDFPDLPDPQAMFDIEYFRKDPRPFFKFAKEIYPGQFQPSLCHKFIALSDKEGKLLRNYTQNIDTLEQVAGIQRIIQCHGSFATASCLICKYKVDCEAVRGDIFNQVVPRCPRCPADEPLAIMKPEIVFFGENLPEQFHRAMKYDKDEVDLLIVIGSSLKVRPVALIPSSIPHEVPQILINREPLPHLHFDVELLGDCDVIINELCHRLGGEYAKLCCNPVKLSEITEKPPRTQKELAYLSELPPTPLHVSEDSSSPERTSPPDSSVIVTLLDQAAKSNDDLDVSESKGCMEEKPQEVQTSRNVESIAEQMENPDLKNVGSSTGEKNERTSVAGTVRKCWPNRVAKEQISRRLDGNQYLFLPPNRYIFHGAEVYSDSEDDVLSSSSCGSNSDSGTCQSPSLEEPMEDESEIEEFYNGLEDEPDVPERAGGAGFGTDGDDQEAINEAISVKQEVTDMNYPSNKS
# [10] = molecular target: T2, NAD-dependent protein deacetylase sirtuin-2 (Homo sapiens); assay: Inhibition of SIRT2 (unknown origin) up to 50 uM using Bz-GVLK(acetyl)EYGV-NH2 as substrate after 8 mins by HPLC analysis; outline: as §3
# [11] = molecular target: NAD-dependent protein deacylase sirtuin-6 (Homo sapiens) (UniProt Q8N6T7); assay: Inhibition of SIRT6 (unknown origin) up to 50 uM using Ac-EALPKK(myristoyl)TGGNH2 as substrate after 6 mins by HPLC analysis; outline: as §3
# NAD-dependent protein deacylase sirtuin-6 (Homo sapiens), sequence (Q8N6T7 whole entry): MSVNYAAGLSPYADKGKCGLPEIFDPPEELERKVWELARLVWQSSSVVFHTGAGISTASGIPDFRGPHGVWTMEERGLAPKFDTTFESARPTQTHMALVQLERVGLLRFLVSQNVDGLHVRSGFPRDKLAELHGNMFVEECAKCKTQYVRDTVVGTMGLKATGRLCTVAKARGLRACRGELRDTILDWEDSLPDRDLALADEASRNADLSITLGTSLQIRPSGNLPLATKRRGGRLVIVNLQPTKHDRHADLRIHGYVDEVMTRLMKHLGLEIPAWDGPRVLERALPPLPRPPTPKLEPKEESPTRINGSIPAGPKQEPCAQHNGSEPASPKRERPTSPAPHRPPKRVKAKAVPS
compound,measurement,setting,value
CC(C)C[C@H](NC(=O)[C@@H](NC(=O)CNC(=O)CCC(=O)NCCCOCCOCCOCCCNC(=O)CCCC[C@@H]1SC[C@@H]2NC(=O)N[C@@H]21)C(C)C)C(=O)N[C@@H](CCCCNC(=O)CC(Sc1ccc2ccccc2c1)C(=O)O)C(=O)N[C@@H](CCC(=O)O)C(=O)N[C@@H](Cc1ccc(O)cc1)C(=O)NCC(=O)N[C@H](C(N)=O)C(C)C (some centres undefined) ({X2-Suc}-GVLK(X9)EYGV-NH2),Ki,[1],83.2 nM
same,IC50,[2],91.1 nM
CC(C)C[C@H](NC(=O)[C@@H](NC(=O)CNC(=O)CCC(=O)NCCCOCCOCCOCCCNC(=O)CCCC[C@@H]1SC[C@@H]2NC(=O)N[C@@H]21)C(C)C)C(=O)N[C@@H](CCCCNC(=O)C[C@H](Sc1ccc2ccccc2c1)C(=O)O)C(=O)N[C@@H](CCC(=O)O)C(=O)N[C@@H](Cc1ccc(O)cc1)C(=O)NCC(=O)N[C@H](C(N)=O)C(C)C ({X2-Suc}-GVLK(X1)EYGV-NH2),Activity,[3],inactive
same,koff,[4],0.00015 s⁻¹
same,Kd,[5],0.12 nM
same,Activity,[6],inactive
same,Activity,[7],Active
same,Ki,[1],13.6 nM
same,IC50,[2],19.1 nM
CC(C)C[C@H](NC(=O)[C@@H](NC(=O)CNC(=O)c1ccccc1)C(C)C)C(=O)N[C@@H](CCCCNC(=O)C[C@H](Sc1ccc2ccccc2c1)C(=O)O)C(=O)N[C@@H](CCC(=O)O)C(=O)N[C@@H](Cc1ccc(O)cc1)C(=O)NCC(=O)N[C@H](C(N)=O)C(C)C (Bz-GVLK(X1)EYGV-NH2),inhibition,[8],inactive
same,Kd,[5],0.01 nM
same,inhibition,[9],inactive
same,inhibition,[10],inactive
same,IC50,[2],30.3 nM
same,inhibition,[11],inactive
CC(C)C[C@H](NC(=O)[C@@H](NC(=O)CNC(=O)c1ccccc1)C(C)C)C(=O)N[C@@H](CCCCNC(=O)C[C@H](SCc1ccccc1Cl)C(=O)O)C(=O)N[C@@H](CCC(=O)O)C(=O)N[C@@H](Cc1ccc(O)cc1)C(=O)NCC(=O)N[C@H](C(N)=O)C(C)C (Bz-GVLK(X73)EYGV-NH2),IC50,[2],533 nM
C=CCN1C(=O)/C(=C/c2ccc(-c3cccc(Cl)c3Cl)o2)C(=O)NC1=S,IC50,[2],25200 nM
CC(C)C[C@H](NC(=O)[C@@H](NC(=O)CNC(=O)c1ccccc1)C(C)C)C(=O)N[C@@H](CCCCNC(=O)C[C@@H](Sc1ccccc1)C(=O)O)C(=O)N[C@@H](CCC(=O)O)C(=O)N[C@@H](Cc1ccc(O)cc1)C(=O)NCC(=O)N[C@H](C(N)=O)C(C)C (Bz-GVLK(X69)EYGV-NH2),IC50,[2],1800 nM
CC(C)C[C@H](NC(=O)[C@@H](NC(=O)CNC(=O)c1ccccc1)C(C)C)C(=O)N[C@@H](CCCCNC(=O)C[C@@H](SCc1ccc(Cl)cc1)C(=O)O)C(=O)N[C@@H](CCC(=O)O)C(=O)N[C@@H](Cc1ccc(O)cc1)C(=O)NCC(=O)N[C@H](C(N)=O)C(C)C (Bz-GVLK(X59)EYGV-NH2),IC50,[2],1020 nM
